Measured values reported in ChEMBL document CHEMBL4814057, “4-4-(Anilinomethyl)-3-[4-(trifluoromethyl)phenyl]-1H-pyrazol-1-ylbenzoic acid derivatives as potent anti-gram-positive bacterial agents” (Eur J Med Chem, 2021).
≈ marks a conversion by molar mass, not a printed value. Calls of active or inactive are those of the source. The calls are words filed in the database; no cut-off is given here.

Legend:
Staphylococcus aureus [1] = assay: Inhibition of DNA synthesis in Staphylococcus aureus ATCC 29213 at 8 times MIC measured by liquid scintillation counter; assay type: functional
How it was run: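 Early-exponential cells in CAMHB added to drug (40x stock) in triplicate, with a no-drug control. After 30 min pre-incubation at room temperature, [3H]thymidine 3.0 µCi/tube (DNA) or [3H]uridine 0.5 µCi/tube (RNA) added for 30 min at room temperature. Stopped with cold TCA, precipitate filtered and washed, then scintillation counted.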

Staphylococcus aureus [2] = assay: Antibacterial activity against vancomycin-intermediate resistant Staphylococcus aureus ATCC 700699 assessed as bacterial growth between 7 passages measured 14 to 21 days by broth dilution method; assay type: functional, organism-based; conditions: time 14-21 day
Staphylococcus aureus [3] = assay: Antibacterial activity against vancomycin-intermediate susceptible Staphylococcus aureus ATCC 25923 assessed as bacterial growth inhibition between 7 passages by broth dilution method; assay type: functional, organism-based
Enterococcus faecalis [4] = assay: Antibacterial activity against vancomycin-intermediate Enterococcus faecalis ATCC 29212 assessed as bacterial growth inhibition by measuring fold increase in MIC after 7 passages by broth dilution method; assay type: functional, organism-based
Staphylococcus aureus [5] = assay: Antibacterial activity against methicillin resistant Staphylococcus aureus ATCC 700699 persisters assessed as reduction in viability at 64 times MIC by colony counting method; assay type: functional, organism-based
How it was run: (§1)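 Stationary-phase S. aureus from overnight CAMHB culture (35 °C, 200 rpm), washed thrice in PBS, diluted to ~5 × 10^8 CFU/ml. Incubated with antibiotic at 35 °C, 200 rpm. Aliquots taken at set times, washed, serially diluted in PBS, drop-plated (6 × 6) on TSA with 5% sheep blood. Colonies counted after 18–20 h at 35 °C. Triplicates.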

Staphylococcus aureus [6] = assay: Antimicrobial activity against methicillin-susceptible Staphylococcus aureus ATCC 25923 assessed as bacterial growth inhibitions by CLSI protocol based microdilution method; assay type: functional
Staphylococcus aureus [7] = assay: Antimicrobial activity against antibiotic-resistant Staphylococcus aureus BM-2312 assessed as bacterial growth inhibitions by CLSI protocol based microdilution method; assay type: functional
Staphylococcus aureus [8] = assay: Antimicrobial activity against methicillin-resistant Staphylococcus aureus ATCC 700699 assessed as bacterial growth inhibitions by CLSI protocol based microdilution method; assay type: functional
Bacillus subtilis = assay: Antimicrobial activity against Bacillus subtilis ATCC 6623 assessed as bacterial growth inhibitions by CLSI protocol based microdilution method; assay type: functional
How it was run: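 Broth microdilution starting at 50 µg/ml with 2-fold serial dilutions; run in triplicate.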

Enterococcus faecium [9] = assay: Antimicrobial activity against vancomycin-resistant Enterococcus faecium ATCC 700221 assessed as bacterial growth inhibitions by CLSI protocol based microdilution method; assay type: functional
Staphylococcus aureus [10] = assay: Antibiofilm activity against Staphylococcus aureus UAMS-1 assessed as destruction catheter-associated biofilm formation measured after 48 hrs (reference value: 1.53 x 10^8); assay type: functional
How it was run: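 Plasma-coated catheters colonised for 24 h at 37 °C with gentle shaking, starting from ~1 × 10^7 CFU of MSSA UAMS-1 in biofilm medium (TSB plus glucose and NaCl). […] Medium renewed at 24 h. Catheters (n = 3) sonicated at 48 h and plated on TSA for CFU per catheter.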

Staphylococcus aureus [11] = assay: Antibacterial activity against methicillin resistant Staphylococcus aureus ATCC 700699 persisters assessed as reduction in viability at 16 times MIC by colony counting method; assay type: functional, organism-based; how it was run: as §1
Enterococcus faecium [12] = assay: Antimicrobial activity against vancomycin-resistant Enterococcus faecium clinical isolate 1088051 by CLSI-based broth microdilution assay; assay type: functional
Enterococcus faecium [13] = assay: Antimicrobial activity against vancomycin-resistant Enterococcus faecium clinical isolate 1091563 by CLSI-based broth microdilution assay; assay type: functional
Enterococcus faecium [14] = assay: Antimicrobial activity against vancomycin-resistant Enterococcus faecium clinical isolate 1091720 by CLSI-based broth microdilution assay; assay type: functional
Enterococcus faecium [15] = assay: Antimicrobial activity against vancomycin-resistant Enterococcus faecium clinical isolate 1094112 by CLSI-based broth microdilution assay; assay type: functional
Enterococcus faecium [16] = assay: Antimicrobial activity against vancomycin-resistant Enterococcus faecium clinical isolate 1100440 by CLSI-based broth microdilution assay; assay type: functional
Enterococcus faecium [17] = assay: Antimicrobial activity against vancomycin-resistant Enterococcus faecium clinical isolate 1088168 by CLSI-based broth microdilution assay; assay type: functional
Enterococcus faecium [18] = assay: Antimicrobial activity against vancomycin-resistant Enterococcus faecium clinical isolate 1088228 by CLSI-based broth microdilution assay; assay type: functional
Enterococcus faecium [19] = assay: Antimicrobial activity against vancomycin-resistant Enterococcus faecium clinical isolate 1088925 by CLSI-based broth microdilution assay; assay type: functional
Enterococcus faecium [20] = assay: Antimicrobial activity against vancomycin-resistant Enterococcus faecium clinical isolate 1089544 by CLSI-based broth microdilution assay; assay type: functional
Enterococcus faecium [21] = assay: Antimicrobial activity against vancomycin-resistant Enterococcus faecium clinical isolate 1091282 by CLSI-based broth microdilution assay; assay type: functional
Staphylococcus aureus [22] = assay: Antimicrobial activity against methicillin-sensitive Staphylococcus aureus ATCC 29213 by CLSI-based broth microdilution assay; assay type: functional
Staphylococcus aureus [23] = assay: Antimicrobial activity against methicillin-sensitive Staphylococcus aureus clinical isolate 1088105 by CLSI-based broth microdilution assay; assay type: functional
Staphylococcus aureus [24] = assay: Antimicrobial activity against methicillin-sensitive Staphylococcus aureus clinical isolate 1088626 by CLSI-based broth microdilution assay; assay type: functional
Staphylococcus aureus [25] = assay: Antimicrobial activity against methicillin-resistant Staphylococcus aureus clinical isolate 1088064 by CLSI-based broth microdilution assay; assay type: functional
Staphylococcus aureus [26] = assay: Antimicrobial activity against methicillin-resistant Staphylococcus aureus clinical isolate 1088610 by CLSI-based broth microdilution assay; assay type: functional
Staphylococcus aureus [27] = assay: Antimicrobial activity against methicillin-resistant Staphylococcus aureus clinical isolate 1088888 by CLSI-based broth microdilution assay; assay type: functional
Staphylococcus aureus [28] = assay: Antimicrobial activity against methicillin-resistant Staphylococcus aureus clinical isolate 1089106 by CLSI-based broth microdilution assay; assay type: functional
Staphylococcus aureus [29] = assay: Antimicrobial activity against Staphylococcus aureus ATCC 29213 assessed as inhibition of cell wall synthesis at 8 times MIC measured by liquid scintillation counter; assay type: functional
How it was run: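 Early-exponential S. aureus ATCC 29213 resuspended in M9 minimal medium. Drug added at 8x MIC, pre-incubated 30 min at 37 °C. [14C]N-acetylglucosamine (0.4 µCi/reaction) added, 45 min at 37 °C. Stopped with 8% SDS, heated 95 °C for 30 min, spotted onto nitrocellulose filters, washed with 0.1% SDS. Counted by liquid scintillation. Triplicate.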

Staphylococcus aureus [30] = assay: Antibacterial activity against vancomycin-intermediate susceptible Staphylococcus aureus ATCC 25923 assessed as bacterial growth inhibition by measuring fold increase in MIC between 8 passages by broth dilution method; assay type: functional
Enterococcus faecalis [31] = assay: Antimicrobial activity against vancomycin-susceptible Enterococcus faecalis ATCC 29212 assessed as bacterial growth inhibitions by CLSI protocol based microdilution method
Staphylococcus aureus [32] = assay: Inhibition of lipid synthesis in Staphylococcus aureus ATCC 29213 at 8 times MIC measured by liquid scintillation counter; assay type: functional
How it was run: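 Early-exponential S. aureus ATCC 29213 in CAMHBII exposed to drug at 8x MIC in triplicate tubes. Lipids extracted with chloroform/water. Organic phase dried and counted by liquid scintillation.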

With `O=C(O)c1cn(C2CC2)c2cc(N3CCNCC3)c(F)cc2c1=O` [CIPROFLOXACIN] the “inhibition (INH)” value (Staphylococcus aureus [1]) was 86.2%, the Activity (Staphylococcus aureus [2]) was “inactive” and the Activity (Staphylococcus aureus [3]) was “inactive”. For the same compound, the Activity (Enterococcus faecalis [4]) was “inactive”.
With `CN[C@H](CC(C)C)C(=O)N[C@H]1C(=O)N[C@@H](CC(N)=O)C(=O)N[C@H]2C(=O)N[C@H]3C(=O)N[C@H](C(=O)N[C@H](C(=O)O)c4cc(O)cc(O)c4-c4cc3ccc4O)[C@H](O)c3ccc(c(Cl)c3)Oc3cc2cc(c3O[C@@H]2O[C@H](CO)[C@@H](O)[C@H](O)[C@H]2O[C@H]2C[C@](C)(N)[C@H](O)[C@H](C)O2)Oc2ccc(cc2Cl)[C@H]1O` [VANCOMYCIN] the Activity (Staphylococcus aureus [5]) was “inactive”, the MIC (Staphylococcus aureus [6]) was 0.78 µg/mL (≈ 0.538 µM) and the MIC (Staphylococcus aureus [7]) was 0.78 µg/mL (≈ 0.538 µM). The MIC (Staphylococcus aureus [8]) was 3.12 µg/mL (≈ 2.15 µM), the MIC (Bacillus subtilis) was 0.19 µg/mL (≈ 0.131 µM) and the MIC (Enterococcus faecium [9]) was > 50 µg/mL. The Activity (Staphylococcus aureus [10]) was 1.16 10^7CFU, the Activity (Staphylococcus aureus [11]) was “inactive” and the MIC (Enterococcus faecium [12]) was 64 µg/mL (≈ 44.2 µM). For the same compound, the MIC (Enterococcus faecium [13]) was 64 µg/mL (≈ 44.2 µM), the MIC (Enterococcus faecium [14]) was 64 µg/mL (≈ 44.2 µM) and the MIC (Enterococcus faecium [15]) was > 64 µg/mL. The MIC (Enterococcus faecium [16]) was > 64 µg/mL, the MIC (Enterococcus faecium [17]) was > 64 µg/mL and the MIC (Enterococcus faecium [18]) was > 64 µg/mL. For the same compound, the MIC (Enterococcus faecium [19]) was > 64 µg/mL, the MIC (Enterococcus faecium [20]) was > 64 µg/mL and the MIC (Enterococcus faecium [21]) was > 64 µg/mL. It also gave an MIC (Staphylococcus aureus [22]) of 0.25 µg/mL (≈ 0.173 µM), an MIC (Staphylococcus aureus [23]) of 0.25 µg/mL (≈ 0.173 µM) and an MIC (Staphylococcus aureus [24]) of 0.25 µg/mL (≈ 0.173 µM). For the same compound, the MIC (Staphylococcus aureus [25]) was 64 µg/mL (≈ 44.2 µM), the MIC (Staphylococcus aureus [26]) was 64 µg/mL (≈ 44.2 µM) and the MIC (Staphylococcus aureus [27]) was > 64 µg/mL. The MIC (Staphylococcus aureus [28]) was 64 µg/mL (≈ 44.2 µM), the “inhibition (INH)” value (Staphylococcus aureus [29]) was 87.3% and the Activity (Staphylococcus aureus [30]) was “inactive”. It also gave an MIC (Enterococcus faecalis [31]) of 3.12 µg/mL (≈ 2.15 µM).
`C/C=C/C/C=C/CCC(=O)[C@H]1O[C@H]1C(N)=O` [CERULENIN] was tested, and the “inhibition (INH)” value (Staphylococcus aureus [32]) was 71.9%.
